Results: ChEMBL document CHEMBL1811853, “Design and evaluation of 3-aminopyrazolopyridinone kinase inhibitors inspired by the natural product indirubin” (Bioorg Med Chem, 2011)
In brackets after ≈: the same amount, converted by molar mass.

Experiments:
[1] = target: Ribosomal protein S6 kinase alpha-5 (Homo sapiens) (UniProt O75582); assay: Inhibition of MSK1 at 30 uM by microfluidic mobility shift assay
Method in brief: (§1)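 Single-concentration screen, singlicate, 30 uM final (diluted from 1 mM DMSO solutions), fluorescently tagged peptide substrate appropriate to each kinase, ATP at apparent Km for each protein. Phosphorylated and unphosphorylated peptides separated electrophoretically; conversion is the phosphorylated peak area over the sum of both peaks. No-inhibitor and no-ATP controls; H89 reference on each plate.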

[2] = target: Insulin receptor (Homo sapiens) (UniProt P06213); assay: Inhibition of INSR at 30 uM by microfluidic mobility shift assay; method in brief: as §1
MCF7 = assay: Growth inhibition of human MCF7 cells; type: functional
[3] = target: T1, Proto-oncogene tyrosine-protein kinase Src (Homo sapiens, UniProt P12931); assay: Inhibition of SRC at 30 uM by microfluidic mobility shift assay; method in brief: as §1
[4] = target: T2, MAP kinase-activated protein kinase 5 (Homo sapiens) (UniProt Q8IW41); assay: Inhibition of PRAK1 at 30 uM by microfluidic mobility shift assay; method in brief: as §1
T2 sequence (whole entry): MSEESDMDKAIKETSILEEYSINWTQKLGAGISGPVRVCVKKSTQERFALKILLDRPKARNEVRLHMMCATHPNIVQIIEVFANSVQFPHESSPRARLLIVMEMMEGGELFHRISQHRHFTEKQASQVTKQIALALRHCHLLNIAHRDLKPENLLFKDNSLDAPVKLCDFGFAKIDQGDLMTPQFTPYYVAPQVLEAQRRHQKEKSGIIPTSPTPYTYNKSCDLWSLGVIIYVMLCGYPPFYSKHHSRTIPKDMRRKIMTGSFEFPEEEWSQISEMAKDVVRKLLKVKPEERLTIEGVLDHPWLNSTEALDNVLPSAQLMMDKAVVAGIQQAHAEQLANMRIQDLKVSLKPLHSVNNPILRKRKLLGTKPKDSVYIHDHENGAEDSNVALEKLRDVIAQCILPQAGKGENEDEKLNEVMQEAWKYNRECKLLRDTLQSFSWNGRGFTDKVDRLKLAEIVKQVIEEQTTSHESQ

[5] = target: T3, Tyrosine-protein kinase ABL1 (Homo sapiens, UniProt P00519); assay: Inhibition of ABL at 30 uM by microfluidic mobility shift assay; method in brief: as §1
[6] = target: T4, Protein kinase C zeta type (Homo sapiens) (UniProt Q05513); assay: Inhibition of PKCz at 30 uM by microfluidic mobility shift assay; method in brief: as §1
T4 sequence (whole entry): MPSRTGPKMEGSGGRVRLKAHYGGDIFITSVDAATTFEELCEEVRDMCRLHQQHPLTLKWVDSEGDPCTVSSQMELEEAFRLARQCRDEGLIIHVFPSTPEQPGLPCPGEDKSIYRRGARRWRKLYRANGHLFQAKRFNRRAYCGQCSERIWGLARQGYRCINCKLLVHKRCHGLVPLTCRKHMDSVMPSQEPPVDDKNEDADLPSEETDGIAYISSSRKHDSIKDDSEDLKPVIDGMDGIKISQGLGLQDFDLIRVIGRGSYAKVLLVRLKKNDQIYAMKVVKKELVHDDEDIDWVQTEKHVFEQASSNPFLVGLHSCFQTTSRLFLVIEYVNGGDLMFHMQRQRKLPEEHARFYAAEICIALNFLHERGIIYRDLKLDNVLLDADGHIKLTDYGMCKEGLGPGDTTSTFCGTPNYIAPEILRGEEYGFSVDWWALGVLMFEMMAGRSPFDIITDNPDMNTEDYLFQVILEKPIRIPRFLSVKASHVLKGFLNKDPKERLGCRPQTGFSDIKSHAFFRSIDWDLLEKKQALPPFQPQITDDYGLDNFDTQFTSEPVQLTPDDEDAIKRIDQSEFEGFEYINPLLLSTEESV

[7] = Aqueous solubility of the compound by HPLC analysis; type: physicochemical; conditions: water
Method in brief: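 Solubility determined by HPLC measurement of the concentration in saturated aqueous solutions of the compounds.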

[8] = target: Serine/threonine-protein kinase Chk2 (Homo sapiens, UniProt O96017); assay: Inhibition of CHK2 by microfluidic mobility shift assay
Method in brief: (§2)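 IC50 determined in the mobility shift format: a fluorescently tagged peptide substrate appropriate to each kinase, ATP at its apparent Km for each protein, and electrophoretic separation of phospho and unphosphorylated peptide. Percent conversion is the ratio of the phosphopeptide peak area to the total peak area. Controls were no inhibitor and no ATP.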

[9] = target: MAP kinase-activated protein kinase 2 (Homo sapiens, UniProt P49137); assay: Inhibition of MAPKAPK2 by microfluidic mobility shift assay; method in brief: as §2
[10] = Inhibition of PKA by microfluidic mobility shift assay; method in brief: as §2
[11] = target: Tyrosine-protein kinase Lck (Homo sapiens, UniProt P06239); assay: Inhibition of LCK by microfluidic mobility shift assay; method in brief: as §2
[12] = target: Casein kinase I isoform delta (Homo sapiens, UniProt P48730); assay: Inhibition of CK1delta by microfluidic mobility shift assay; method in brief: as §2
[13] = target: T1, Proto-oncogene tyrosine-protein kinase Src; assay: Inhibition of SRC by microfluidic mobility shift assay; method in brief: as §2
[14] = target: Tyrosine-protein kinase Lyn (Homo sapiens, UniProt P07948); assay: Inhibition of LYN by microfluidic mobility shift assay; method in brief: as §2
Aurora kinase A = Aurora kinase A (Homo sapiens, UniProt O14965); assay: Inhibition of AurA by microfluidic mobility shift assay; method in brief: as §2
[15] = target: Tyrosine-protein kinase Fyn (Homo sapiens, UniProt P06241); assay: Inhibition of FYN by microfluidic mobility shift assay; method in brief: as §2
[16] = target: T3, Tyrosine-protein kinase ABL1; assay: Inhibition of ABL by microfluidic mobility shift assay; method in brief: as §2
[17] = target: Serine/threonine-protein kinase Chk1 (Homo sapiens, UniProt O14757); assay: Inhibition of CHK1 by microfluidic mobility shift assay; method in brief: as §2

Chain of Insulin receptor (Homo sapiens) (P06213 28-758 limits assumed): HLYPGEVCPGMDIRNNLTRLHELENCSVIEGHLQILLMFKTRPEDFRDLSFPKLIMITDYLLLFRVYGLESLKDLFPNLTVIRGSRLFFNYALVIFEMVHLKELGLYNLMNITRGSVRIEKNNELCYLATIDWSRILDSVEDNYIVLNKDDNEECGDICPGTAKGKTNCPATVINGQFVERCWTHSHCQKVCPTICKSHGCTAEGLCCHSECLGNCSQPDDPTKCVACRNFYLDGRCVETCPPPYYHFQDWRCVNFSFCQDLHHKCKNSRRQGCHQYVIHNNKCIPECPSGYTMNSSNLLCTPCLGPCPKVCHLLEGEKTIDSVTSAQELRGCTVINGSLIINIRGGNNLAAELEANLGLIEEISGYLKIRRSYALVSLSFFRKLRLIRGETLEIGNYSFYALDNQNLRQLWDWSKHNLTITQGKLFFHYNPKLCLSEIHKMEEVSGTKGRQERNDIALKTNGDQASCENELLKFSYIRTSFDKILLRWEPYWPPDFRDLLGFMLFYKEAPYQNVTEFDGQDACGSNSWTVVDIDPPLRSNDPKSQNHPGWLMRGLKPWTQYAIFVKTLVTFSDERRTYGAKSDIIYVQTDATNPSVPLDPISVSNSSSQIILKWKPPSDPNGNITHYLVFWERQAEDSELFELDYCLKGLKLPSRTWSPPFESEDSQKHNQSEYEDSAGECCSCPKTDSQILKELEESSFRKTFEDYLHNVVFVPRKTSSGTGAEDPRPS
Chain of Insulin receptor (Homo sapiens) (P06213 763-1382 limits assumed): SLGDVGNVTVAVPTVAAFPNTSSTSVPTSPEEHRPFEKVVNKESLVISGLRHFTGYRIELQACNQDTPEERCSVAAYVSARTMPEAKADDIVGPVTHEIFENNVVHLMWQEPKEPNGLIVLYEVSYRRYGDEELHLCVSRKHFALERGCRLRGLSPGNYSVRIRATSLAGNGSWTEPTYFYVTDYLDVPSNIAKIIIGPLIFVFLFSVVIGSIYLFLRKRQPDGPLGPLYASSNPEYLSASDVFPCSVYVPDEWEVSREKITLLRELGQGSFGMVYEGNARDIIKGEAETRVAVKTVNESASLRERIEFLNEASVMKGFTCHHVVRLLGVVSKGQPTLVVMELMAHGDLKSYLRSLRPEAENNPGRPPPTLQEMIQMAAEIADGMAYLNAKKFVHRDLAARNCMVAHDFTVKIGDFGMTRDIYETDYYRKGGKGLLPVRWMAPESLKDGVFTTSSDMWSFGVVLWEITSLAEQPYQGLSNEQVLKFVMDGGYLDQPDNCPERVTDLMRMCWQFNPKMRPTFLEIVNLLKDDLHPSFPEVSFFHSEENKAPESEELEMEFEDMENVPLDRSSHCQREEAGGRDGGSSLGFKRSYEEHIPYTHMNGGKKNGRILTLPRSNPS
Chain of Ribosomal protein S6 kinase alpha-5 (Homo sapiens) (O75582 whole entry, looked up): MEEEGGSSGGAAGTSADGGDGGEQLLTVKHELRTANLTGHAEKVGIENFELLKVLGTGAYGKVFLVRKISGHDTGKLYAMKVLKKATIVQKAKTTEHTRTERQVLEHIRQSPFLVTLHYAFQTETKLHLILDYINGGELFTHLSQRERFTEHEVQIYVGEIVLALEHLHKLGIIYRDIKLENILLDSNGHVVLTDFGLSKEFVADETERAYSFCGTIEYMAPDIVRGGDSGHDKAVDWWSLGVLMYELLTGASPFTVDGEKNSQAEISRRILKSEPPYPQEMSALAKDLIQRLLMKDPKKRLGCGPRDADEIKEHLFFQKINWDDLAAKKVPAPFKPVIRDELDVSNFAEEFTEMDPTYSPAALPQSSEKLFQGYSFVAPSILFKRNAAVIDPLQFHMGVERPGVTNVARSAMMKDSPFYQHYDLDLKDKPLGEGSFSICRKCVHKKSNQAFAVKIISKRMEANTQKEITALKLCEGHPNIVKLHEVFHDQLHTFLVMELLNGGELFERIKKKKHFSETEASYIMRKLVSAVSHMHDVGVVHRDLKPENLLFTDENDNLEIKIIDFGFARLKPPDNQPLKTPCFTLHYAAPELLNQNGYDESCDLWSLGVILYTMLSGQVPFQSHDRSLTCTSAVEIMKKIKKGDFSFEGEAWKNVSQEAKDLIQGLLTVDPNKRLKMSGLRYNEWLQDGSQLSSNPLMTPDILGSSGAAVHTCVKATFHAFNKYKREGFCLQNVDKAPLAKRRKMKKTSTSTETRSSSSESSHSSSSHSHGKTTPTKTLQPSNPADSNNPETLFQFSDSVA
T1 sequence (P12931 2-536 limits assumed): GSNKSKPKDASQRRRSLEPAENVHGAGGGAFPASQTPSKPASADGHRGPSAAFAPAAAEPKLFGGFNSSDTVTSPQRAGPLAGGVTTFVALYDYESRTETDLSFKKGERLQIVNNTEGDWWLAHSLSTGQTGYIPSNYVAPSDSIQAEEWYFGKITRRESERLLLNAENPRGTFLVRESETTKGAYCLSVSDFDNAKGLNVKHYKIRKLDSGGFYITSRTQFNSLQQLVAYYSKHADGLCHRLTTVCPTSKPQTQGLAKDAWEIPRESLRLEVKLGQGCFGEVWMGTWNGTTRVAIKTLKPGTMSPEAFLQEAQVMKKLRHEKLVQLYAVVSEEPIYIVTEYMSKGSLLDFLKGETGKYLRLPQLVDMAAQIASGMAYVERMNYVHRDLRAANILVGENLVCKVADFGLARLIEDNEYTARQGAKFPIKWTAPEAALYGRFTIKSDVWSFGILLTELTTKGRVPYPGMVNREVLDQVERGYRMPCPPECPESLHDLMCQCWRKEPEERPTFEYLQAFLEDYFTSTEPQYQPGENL
T3 sequence (P00519 whole entry): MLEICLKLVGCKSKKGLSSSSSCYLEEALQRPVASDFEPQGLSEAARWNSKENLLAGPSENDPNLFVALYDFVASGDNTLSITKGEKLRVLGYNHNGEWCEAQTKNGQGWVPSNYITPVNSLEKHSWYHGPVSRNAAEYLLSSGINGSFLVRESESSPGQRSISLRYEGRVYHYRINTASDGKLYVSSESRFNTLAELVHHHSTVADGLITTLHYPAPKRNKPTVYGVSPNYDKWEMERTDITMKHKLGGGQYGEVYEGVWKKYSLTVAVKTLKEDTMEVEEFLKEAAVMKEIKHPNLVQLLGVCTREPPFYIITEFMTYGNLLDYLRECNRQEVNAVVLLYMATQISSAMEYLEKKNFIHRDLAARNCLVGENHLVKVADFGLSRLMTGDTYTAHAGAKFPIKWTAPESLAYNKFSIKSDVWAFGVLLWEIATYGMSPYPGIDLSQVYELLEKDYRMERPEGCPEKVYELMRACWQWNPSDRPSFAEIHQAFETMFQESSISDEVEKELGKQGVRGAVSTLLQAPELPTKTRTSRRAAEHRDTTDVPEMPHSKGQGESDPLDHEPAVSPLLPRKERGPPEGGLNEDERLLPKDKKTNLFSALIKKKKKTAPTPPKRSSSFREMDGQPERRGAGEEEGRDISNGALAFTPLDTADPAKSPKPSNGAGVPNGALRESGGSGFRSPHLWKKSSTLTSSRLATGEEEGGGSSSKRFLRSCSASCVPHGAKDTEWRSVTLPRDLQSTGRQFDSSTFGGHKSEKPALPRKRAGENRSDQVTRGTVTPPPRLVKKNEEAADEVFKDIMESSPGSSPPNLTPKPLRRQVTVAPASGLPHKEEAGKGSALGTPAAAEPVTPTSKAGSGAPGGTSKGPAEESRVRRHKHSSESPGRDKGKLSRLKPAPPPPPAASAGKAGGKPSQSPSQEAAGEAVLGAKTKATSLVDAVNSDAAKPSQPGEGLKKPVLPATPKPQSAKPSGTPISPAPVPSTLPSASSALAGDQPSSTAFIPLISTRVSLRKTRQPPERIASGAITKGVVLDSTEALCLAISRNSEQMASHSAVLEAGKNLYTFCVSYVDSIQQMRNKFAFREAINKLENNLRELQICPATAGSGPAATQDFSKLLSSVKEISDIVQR
Chain of Serine/threonine-protein kinase Chk2 (O96017 whole entry): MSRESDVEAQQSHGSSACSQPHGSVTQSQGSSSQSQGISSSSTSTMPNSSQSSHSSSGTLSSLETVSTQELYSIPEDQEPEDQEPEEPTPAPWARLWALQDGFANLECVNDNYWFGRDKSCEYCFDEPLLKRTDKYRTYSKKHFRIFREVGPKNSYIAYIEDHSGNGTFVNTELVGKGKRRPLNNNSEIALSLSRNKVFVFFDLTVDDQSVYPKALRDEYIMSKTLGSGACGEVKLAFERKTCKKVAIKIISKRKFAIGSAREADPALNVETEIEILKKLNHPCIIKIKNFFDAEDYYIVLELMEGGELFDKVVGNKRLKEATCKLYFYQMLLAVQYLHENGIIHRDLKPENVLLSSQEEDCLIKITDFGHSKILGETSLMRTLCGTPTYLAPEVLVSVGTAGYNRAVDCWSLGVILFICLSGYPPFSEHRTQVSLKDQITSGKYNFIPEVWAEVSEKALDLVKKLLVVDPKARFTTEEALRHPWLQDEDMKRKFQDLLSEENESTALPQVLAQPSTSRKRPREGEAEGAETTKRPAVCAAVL
Chain of Aurora kinase A (O14965 whole entry): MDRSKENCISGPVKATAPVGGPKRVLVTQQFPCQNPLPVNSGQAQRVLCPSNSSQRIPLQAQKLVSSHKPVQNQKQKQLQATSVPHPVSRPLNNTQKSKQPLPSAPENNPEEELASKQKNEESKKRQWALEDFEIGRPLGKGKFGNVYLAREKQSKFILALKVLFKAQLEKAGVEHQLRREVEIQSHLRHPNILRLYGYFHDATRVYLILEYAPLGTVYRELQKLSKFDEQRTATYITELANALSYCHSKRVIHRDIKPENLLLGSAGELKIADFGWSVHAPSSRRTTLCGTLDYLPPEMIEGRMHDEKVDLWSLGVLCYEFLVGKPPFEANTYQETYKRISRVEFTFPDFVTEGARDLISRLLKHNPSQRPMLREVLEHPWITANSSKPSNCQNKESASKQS

| inhibition [1] | inhibition [2] | GI50 (MCF7) | inhibition [3] | inhibition [4] | inhibition [5] | inhibition [6] | solubility [7] | IC50 [8] | IC50 [9] | IC50 [10] | IC50 [11] | IC50 [12] | IC50 [13] | IC50 [14] | IC50 (Aurora kinase A) | IC50 [15] | IC50 [16] | IC50 [17] | SMILES |
| --- | --- | --- | --- | --- | --- | --- | --- | --- | --- | --- | --- | --- | --- | --- | --- | --- | --- | --- | --- |
| 4% | 4% | 0.21 µM | 98% | 2% | 95% | 3% | – | – | – | – | – | – | – | – | – | – | – | – | Nc1c2c(=O)[nH]c(-c3ccccn3)cc2nn1-c1ccccc1 |
| 29% | 9% | – | 80% | 26% | 80% | 7% | 55 µg/mL (≈ 163 µM) | 34 µM | 35 µM | 5.2 µM | 18 µM | 39 µM | 7.7 µM | 14 µM | 33 µM | 17 µM | 7.8 µM | 24 µM | CN1CCN(c2ccc(-c3cc4c(c(N)nn4C)c(=O)[nH]3)cc2)CC1 |
| 7% | 3% | – | 13% | 2% | 11% | 14% | 469 µg/mL (≈ 1770 µM) | – | – | – | – | – | – | – | – | – | – | – | COC(=O)CCc1c(C)[nH]c(=O)c2c(N)nn(C)c12 |
